ChEMBL document CHEMBL2169869, “Assay and inhibition of diacylglycerol lipase activity” (Bioorg Med Chem Lett, 2012)
Active and inactive are the calls of the source. No cut-off for these calls is given here.

Experiments:
Settings in all cases: HEK-293T
[1] = target: T1, Diacylglycerol lipase-alpha (Mus musculus) (UniProt Q6WQJ1); test: Inhibition of mouse DAGLalpha expressed in HEK293T cell membrane using [14C]SAG substrate at 10000 nM by scintillation counting based radio-TLC assay; assay type: cell membranes
T1 sequence (whole entry): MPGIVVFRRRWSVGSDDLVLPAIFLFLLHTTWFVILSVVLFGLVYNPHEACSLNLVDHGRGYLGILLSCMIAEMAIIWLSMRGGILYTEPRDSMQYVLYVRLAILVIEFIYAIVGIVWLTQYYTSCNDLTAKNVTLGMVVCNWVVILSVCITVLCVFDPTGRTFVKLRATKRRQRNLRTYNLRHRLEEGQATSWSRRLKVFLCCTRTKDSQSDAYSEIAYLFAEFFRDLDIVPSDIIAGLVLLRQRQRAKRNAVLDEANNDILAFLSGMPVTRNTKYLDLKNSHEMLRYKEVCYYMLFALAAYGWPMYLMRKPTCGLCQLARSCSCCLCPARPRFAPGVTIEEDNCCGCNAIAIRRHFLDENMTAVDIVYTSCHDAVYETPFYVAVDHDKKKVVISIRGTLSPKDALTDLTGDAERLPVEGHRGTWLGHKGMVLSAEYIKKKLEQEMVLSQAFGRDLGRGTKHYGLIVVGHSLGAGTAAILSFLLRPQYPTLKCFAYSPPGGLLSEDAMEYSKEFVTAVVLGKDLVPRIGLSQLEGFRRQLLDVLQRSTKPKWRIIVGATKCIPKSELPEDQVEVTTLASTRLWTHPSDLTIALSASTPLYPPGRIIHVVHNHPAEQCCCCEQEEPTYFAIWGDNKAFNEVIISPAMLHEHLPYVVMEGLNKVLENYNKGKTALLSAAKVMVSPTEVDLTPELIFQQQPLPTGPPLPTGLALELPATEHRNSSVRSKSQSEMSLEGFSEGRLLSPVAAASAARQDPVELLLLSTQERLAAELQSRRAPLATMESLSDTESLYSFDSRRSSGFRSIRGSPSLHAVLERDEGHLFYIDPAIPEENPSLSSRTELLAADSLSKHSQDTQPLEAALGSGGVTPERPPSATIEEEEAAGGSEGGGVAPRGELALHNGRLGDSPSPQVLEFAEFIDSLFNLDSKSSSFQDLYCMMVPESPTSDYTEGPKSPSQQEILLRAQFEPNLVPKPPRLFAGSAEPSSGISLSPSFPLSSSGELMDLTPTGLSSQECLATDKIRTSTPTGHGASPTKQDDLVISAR

[2] = target: T1, Diacylglycerol lipase-alpha (Mus musculus); test: Inhibition of mouse DAGLalpha expressed in HEK293T cell membrane using [14C]SAG substrate at 10 nM by scintillation counting based radio-TLC assay; assay type: cell membranes
[3] = target: T2, Diacylglycerol lipase-alpha (Homo sapiens) (UniProt Q9Y4D2); test: Inhibition of human DAGLalpha expressed in HEK293T cell membrane using [14C]SAG substrate at 10 uM in detergent free solution by scintillation counting based radio-TLC assay
T2 sequence (whole entry): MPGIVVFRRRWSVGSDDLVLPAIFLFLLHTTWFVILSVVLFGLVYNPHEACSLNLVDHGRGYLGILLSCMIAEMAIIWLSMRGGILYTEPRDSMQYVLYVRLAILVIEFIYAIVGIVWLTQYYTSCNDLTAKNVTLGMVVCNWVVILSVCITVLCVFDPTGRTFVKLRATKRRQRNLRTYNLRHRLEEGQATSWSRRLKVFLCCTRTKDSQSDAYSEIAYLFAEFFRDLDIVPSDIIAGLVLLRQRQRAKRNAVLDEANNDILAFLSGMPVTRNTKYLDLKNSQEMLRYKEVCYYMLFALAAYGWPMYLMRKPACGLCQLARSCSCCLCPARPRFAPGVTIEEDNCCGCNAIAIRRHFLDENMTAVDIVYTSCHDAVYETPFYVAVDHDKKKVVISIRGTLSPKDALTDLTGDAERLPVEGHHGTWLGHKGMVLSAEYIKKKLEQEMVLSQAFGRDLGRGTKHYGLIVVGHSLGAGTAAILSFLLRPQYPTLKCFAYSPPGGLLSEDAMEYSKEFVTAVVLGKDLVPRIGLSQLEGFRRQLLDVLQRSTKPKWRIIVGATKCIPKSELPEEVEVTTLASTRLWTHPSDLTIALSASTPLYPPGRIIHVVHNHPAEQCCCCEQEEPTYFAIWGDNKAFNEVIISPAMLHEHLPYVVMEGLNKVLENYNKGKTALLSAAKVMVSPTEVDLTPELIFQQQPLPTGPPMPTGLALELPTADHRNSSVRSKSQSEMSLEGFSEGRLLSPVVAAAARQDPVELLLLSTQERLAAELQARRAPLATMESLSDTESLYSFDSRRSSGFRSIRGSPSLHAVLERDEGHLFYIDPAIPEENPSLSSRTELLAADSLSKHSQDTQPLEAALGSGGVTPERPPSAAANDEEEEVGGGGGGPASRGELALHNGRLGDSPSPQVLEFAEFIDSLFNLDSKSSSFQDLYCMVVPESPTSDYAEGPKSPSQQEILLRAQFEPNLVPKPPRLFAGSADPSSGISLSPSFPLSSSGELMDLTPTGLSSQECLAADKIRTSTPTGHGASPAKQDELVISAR

[4] = target: T2, Diacylglycerol lipase-alpha (Homo sapiens); test: Inhibition of human DAGLalpha expressed in HEK293T cell membrane using [14C]SAG substrate at 10 uM in presence of 0.05% Triton X-100 by […]; assay type: cell-based
[5] = target: T1, Diacylglycerol lipase-alpha (Mus musculus); test: Inhibition of mouse DAGLalpha expressed in HEK293T cell membrane using [14C]SAG substrate at 1000 nM by scintillation counting based radio-TLC assay; assay type: cell membranes
[6] = target: T1, Diacylglycerol lipase-alpha (Mus musculus); test: Inhibition of mouse DAGLalpha expressed in HEK293T cell membrane using [14C]SAG substrate at 100 nM by scintillation counting based radio-TLC assay; assay type: cell membranes
In short: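 mDAGLα radio-TLC using 8.8 μg membrane protein in 50 mM Tris pH 7.4 with 10 mM CaCl2. Inhibitor tested at 10 nM–10 μM, preincubated 15 min at 37 °C. [14C]SAG 20 μM final for 20 min at 37 °C. CHCl3/MeOH quench, silica TLC, phosphorimaging. Activity = labelled 2-AG+AA over total label. n=1–2.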

SMILES | inhibition [1] [%] | inhibition [2] | inhibition [3] | inhibition [4] [%] | inhibition [5] [%] | inhibition [6] [%]
O=C(Oc1ccc([N+](=O)[O-])cc1)N1CCC(C(O)(c2ccc3c(c2)OCO3)c2ccc3c(c2)OCO3)CC1 | 3 | inactive | inactive |  |  | 
CCCCCCCCCCC[C@@H](C[C@@H]1OC(=O)[C@H]1CCCCCC)OC(=O)[C@@H](NC=O)[C@@H](C)CC | 96 | 69% |  | 99 | 96 | 80
CCCCCCCCCCC[C@@H](C[C@@H]1OC(=O)[C@H]1CCCCCC)OC(=O)[C@@H](NC=O)[C@H](C)CC | 100 | 60% |  | 99 | 88 | 61
CCCCCCCCCCC[C@@H](C[C@@H]1OC(=O)[C@H]1CCCCCC)OC(=O)[C@H](CC)NC=O | 100 | 50% |  | 100 | 96 | 68
CCCCCCCCCCC[C@@H](C[C@@H]1OC(=O)[C@H]1CCCCCC)OC(=O)[C@H](NC=O)[C@@H](C)CC | 90 | 19% |  | 98 | 75 | 51
CCCCCCCCCCC[C@@H](C[C@@H]1OC(=O)[C@H]1CCCCCC)OC(=O)[C@H](NC=O)[C@H](C)CC | 85 | 33% |  | 98 | 69 | 29
CCCCCCCCCCC[C@@H](C[C@@H]1OC(=O)[C@H]1CCCCCC)OC(=O)[C@H](CC(C)C)NC=O [ORLISTAT] |  | 55% | 100% |  |  | 72
